From PubChem
ABCG2 inh – ABCG2 efflux pump inhibitors, primary screen, multiplex with ABCB1, IgMXP3 cells, flow cytometry | 0.1% of 190,000 active | Broad substrate specificity ATP-binding cassette transporter ABCG2 (Homo sapiens), Q9UNQ0 | JC-1 efflux | AID 1325, 2008 | inhibition, % at 6.6 µM;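 active = inhibition above 80%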
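Measure – % inhibition of efflux relative to nicardipine and DMSO · Test system – ABCG2 IgMXP3 and barcoded ABCB1 CCRF-Adr cell mix · Control set – nicardipine as high control, DMSO as low control · Compound – one concentration, 6.6 µM final · Signal – flow cytometry of retained JC-1 fluorescence · Timing – 10 min exposure at 25 °C with rotation, no wash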
MEKK2wt PB1 HTS – modulators of MEK5 binding to wildtype MEKK2, primary screen, biochemical, multiplex bead flow cytometry, Alexa488-MEK5. Alexa488-MEK5 binding to MEKK2 WT; actives lie on both sides. Mitogen-activated protein kinase kinase kinase 2 (Homo sapiens), Q9Y2U5. binding response (% of control), % at 10 µM. 1.1% of 290,000 active; in the data active = binding response below about 67% or above about 130%
ABCB1 block – ABCB1 efflux pump inhibitors, primary screen, cell-based, multiplex, flow cytometry, ABCG2 counter-screen | ATP-dependent translocase ABCB1 (Homo sapiens), P08183 | AID 1326, 2008 | 0.067% of 190,000 active | inhibition, % at 6.6 µM | CCRF-Adr cells, JC-1 efflux; in the data active = inhibition above about 40%;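 also: higher value means more JC-1 retained so stronger ABCB1 efflux block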
WT yeast gro inh – growth inhibition of WT strain, primary screen, mitochondrial fusion inhibitor project, WT and mutant strains, chemical genetic. mitochondrial fusion phenotypic screen. inhibition, % at 10 µM. 2.1% of 190,000 active; in the data active = inhibition above about 58%; tested in S. cerevisiae
MEKK3 PB1 HTS – modulators of MEKK3-MEK5 PB1 binding, primary screen, biochemical, wildtype MEKK3, multiplex bead flow cytometry, Alexa488-MEK5. bead-based flow cytometry, Alexa488-MEK5 binding to MEKK3; actives lie on both sides; 0 = blocked by unlabeled MEK5, 100 = vehicle. 1.4% of 290,000 active. Mitogen-activated protein kinase kinase kinase 3 (Homo sapiens), Q99759. binding response (% of control), % at 10 µM;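 active = binding response more than 3 SD above or below the average of its plate-row segment, actives on both sides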;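 also: Alexa488 bead fluorescence after subtracting the streptavidin-only scavenger bead signal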
Target sequence (Q99759 whole entry, looked up): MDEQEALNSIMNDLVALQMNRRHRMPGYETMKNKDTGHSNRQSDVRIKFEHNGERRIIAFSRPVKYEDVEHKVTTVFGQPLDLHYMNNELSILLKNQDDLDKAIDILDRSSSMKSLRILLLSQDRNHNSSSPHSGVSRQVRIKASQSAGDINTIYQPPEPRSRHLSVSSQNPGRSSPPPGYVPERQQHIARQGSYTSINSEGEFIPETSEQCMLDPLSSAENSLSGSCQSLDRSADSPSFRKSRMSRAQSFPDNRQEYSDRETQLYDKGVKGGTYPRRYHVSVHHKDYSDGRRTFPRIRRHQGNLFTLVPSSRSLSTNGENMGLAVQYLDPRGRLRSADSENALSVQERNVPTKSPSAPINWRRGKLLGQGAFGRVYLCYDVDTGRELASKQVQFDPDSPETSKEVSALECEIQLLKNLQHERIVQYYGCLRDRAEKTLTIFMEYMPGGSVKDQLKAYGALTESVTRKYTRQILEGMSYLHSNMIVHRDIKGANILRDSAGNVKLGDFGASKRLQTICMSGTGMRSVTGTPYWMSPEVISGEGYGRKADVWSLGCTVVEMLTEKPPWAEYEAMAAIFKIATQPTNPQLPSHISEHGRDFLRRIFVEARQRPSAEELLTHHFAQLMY
MEKK2mut PB1 HTS – MEK5 binding signal on mutant MEKK2 PB1, primary screen, biochemical, multiplex bead flow cytometry, Alexa488-MEK5. Alexa488-MEK5 binding to MEKK2 mutant. percent response, % at 10 µM. 0.35% of 290,000 active. AID 1530, 2009; in the data active = percent response above about 24%, passing the limit was not always enough
A number is an active result; – = inactive; · = no result shown. Compounds with a hit are over-represented: about 3.5% of the library has one in this group of screens.

SMILES	ABCG2 inh	MEKK2wt PB1 HTS	ABCB1 block	WT yeast gro inh	MEKK3 PB1 HTS	MEKK2mut PB1 HTS
CCOC(=O)c1c(C)[nH]c(C(=O)OCC(=O)Nc2cc(Cl)ccc2OC)c1C	–	–	–	85.4	–	–
S=c1nc2ccccc2c2nc(-c3ccccc3)[nH]n12	·	·	·	71	·	·
CCCC[C@@H]1C[C@H]1[C@@H](NC(=O)c1cccs1)c1ccc(Cl)cc1	–	–	–	70	–	–
Cc1cc(/C=C(\C#N)C(=O)Nc2ccc(F)cc2)c(C)n1-c1ccc(N2CCOCC2)c([N+](=O)[O-])c1	–	–	–	–	–	–
Cc1oc(-c2cc(F)ccc2F)nc1CN1CCN(C)C(=O)[C@@H]1C	–	22	–	–	–	–
CCc1ccc(NC(=O)NCC2CCN(Cc3cccc(Cl)c3)CC2)cc1	·	–	·	·	–	–
O=C(O/N=C(\c1ccccc1)c1ccncc1)c1ccccc1F	–	-8.0	–	–	–	–
CCN1C(=O)/C(=C2\C=Cc3cc(C)ccc3N2CC)OC1=S	–	–	–	–	–	–
CCCCn1c2ccccc2c2nnc(SCC(=O)NC3=NN=C(c4ccccc4)CS3)nc21	–	–	–	59.6	–	–
CCOc1ccc(NCc2nnc(SCc3ccc(Cl)cc3)n2-c2ccccc2)cc1	–	–	–	60	–	–
CC(C)C(=O)Nc1cc(S(=O)(=O)Nc2ccc(Cl)cc2)ccc1Cl	–	–	–	74	–	–
CCN(CC)S(=O)(=O)c1ccc(OC)c(NC(=S)Nc2cccc(C)c2C)c1	–	–	–	–	–	–
CCOC(=O)C1CC(c2ccccc2)=NNC1=O (configuration not stated)	–	–	–	–	–	–
CCCC1(c2ccccc2)NC(=O)N(CC(=O)Nc2cc(C)ccc2OC)C1=O (configuration not stated)	·	–	·	·	–	–
CCCc1c(C)[nH]c2ccc(NC(C)=O)cc2c1=O	–	–	–	69	–	–
Cc1ccc(S(=O)(=O)NCC(=O)N/N=C/c2ccccc2O)cc1	–	–	–	–	–	–
CCCCc1cc2c(cn1)=C(OC(=O)c1cnc3ccccc3n1)C(C)(OC(=O)CC)C(=O)C=2 (configuration not stated)	·	143	·	·	–	–
CC(CO)Nc1nc(SCc2ccccc2)nc2sc3c(c12)CCC3 (configuration not stated)	–	–	–	75	–	–
N#Cc1c(-c2ccccc2)cc(-c2ccccc2)nc1SCCC(=O)O	·	–	·	·	–	–
Cc1ccc(Cl)cc1NC1=C/C(=N\S(=O)(=O)c2cccs2)c2ccccc2C1=O	–	–	–	96	–	–
Cc1ccc(NC(=O)c2nc(S(=O)(=O)Cc3ccccc3C)ncc2Cl)cc1C	·	–	·	·	–	–
C=CCN1C(=O)C2(OCCCO2)c2cc(C)ccc21	·	–	·	·	–	–
O=C(NC(=S)NCCC1=CCCCC1)c1ccco1	–	–	–	–	–	–
CC(=O)Nc1ccc(C(=O)OCC(=O)Nc2ccccc2Sc2ccccc2)cc1	–	–	–	83	–	–
CC(C)(C)c1ccc(S(=O)(=O)NCC(=O)N2CCN(Cc3ccccc3)CC2)cc1	·	–	·	·	–	–
Cc1ccsc1C(=O)NCCC(c1ccccc1)c1ccccc1	–	–	–	67	–	–
CC(=O)c1sc(NC(=O)CCN2C(=O)c3ccccc3C2=O)nc1C	·	–	·	·	–	–
CCOc1ccccc1NC(=O)c1ccc(Cl)c(NC(=O)CC(c2ccccc2)c2ccccc2)c1	–	–	–	–	–	–
COc1ccc(C2=Nc3cccc4cccc(c34)N2)cc1	–	·	–	65.7	·	·
COc1ccc2c(c1)C1=C(CC2)C(c2ccc(C)cc2)NC(=S)N1 (configuration not stated)	–	–	–	80.2	–	–
